Assay results: paper PMC5417661 (Drug Design, Development and Therapy, 2017)

Legend:
[1] = test system: A2780/Adr (drug resistant); test: Fluorometric microculture cytotoxicity assay; format: cell-based, human; conditions: for IC50 ratio (resistant vs sensitive cells): A2780/Adr vs A2780; for IC50: 72 h, A2780/Adr (drug resistant) ovarian carcinoma
In short: (§1)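 FMCA with cells seeded into plates pre-loaded with compound and stored at −20°C or −80°C. Seeding was 1,000–2,500 (384-well) or 5,000–10,000 (96-well) cells/well. Culture media: RPMI 1640 for CCRF-CEM, A2780, A2780/Adr, BXPC-3, U-937 and RPMI 8226; McCoy's for HT29 and HCT116. After 72 h, plates were washed and given fluorescein diacetate buffer for 45 min, then fluorescence was read. Survival index = (treated − blank)/(control − blank); IC50 taken from curves.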

[2] = test system: developing blood vessels of chick embryo; test: Ex ovo chicken embryo chorioallantoic membrane; format: in vivo; conditions: for effect on blood vessel growth and integrity: 10 nM, vs DMSO vehicle; for growth of the blood vessels (change in relative surface area) / vascular integrity (discontinuity of the vessels): 50 nM, 24 and 48 h posttreatment, vs controls
In short: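 Fertilized eggs incubated at 37.5°C and 60% humidity, then opened into 10 cm dishes on day 4. Two days later a 5 mm filter paper carrying test compound (10, 50, 200 nM), reference vascular disrupting agent or DMSO was laid on the CAM between two main vessels. Eggs were incubated 2 more days and photographed at 0, 24 and 48 h. Read-outs: relative surface area of vessels touching the paper, and disruption index (intact segments >10 mm).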

[3] = test system: panel of eight cancer cell lines; test: FMCA, range over the panel of cancer cell lines; format: cell-based, human; conditions: read-out: IC50, range over cell lines
In short: as §1

A2780 xenograft = test: Human OC cell xenograft study; format: in vivo, NMRI nu/nu female nude mice
HCT116 cells = test: Live cell microscopy; format: cell-based, human; conditions: HCT116, 50 nM, 30 cells
In short: (§2)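 HCT116, HCT8 and MCF10A cells were given 50 nM test compound or a reference tubulin agent and imaged on an IncuCyte immediately and for 3 days, at 1 h intervals, in three replicates. Growth curves used mean confluence from six images per time point. Mitotic duration and mitotic fate were scored from time-lapse films: 10 cells per well, 30 cells per condition.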

HCT8 cells = test: Live cell microscopy; format: cell-based, human; conditions: HCT8, 50 nM, 30 cells
In short: as §2

CaOv-3 cells = test: Time-lapse mitotic index and cell death index in OC cell lines; format: cell-based, human; conditions: CaOv-3, 12.5 nM
In short: (§3)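 Ovarian OvCar-8, OvCar-4 and CaOv-3 cells were time-lapse filmed for 3 days, starting immediately after adding 12.5 nM test compound, 12.5 nM paclitaxel or vehicle alone. Mitotic index and cell death index were scored from the films at 12, 24, 48 and 72 h.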

Caco-2 cell monolayers = test: Caco-2 permeability assay; format: in vitro ADME, human
In short: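 Caco-2 monolayers grown to confluence on collagen-coated polycarbonate transwell membranes. Buffer was HBSS with 10 mM HEPES and 15 mM glucose, pH 7.4; the receiver side also held 1% BSA. 5 μM test compound was dosed apically (A-to-B) or basolaterally (B-to-A) at 37°C, 5% CO2. Donor and receiver were sampled at 120 min, in duplicate. Co-applied Lucifer yellow checked integrity. High permeability: Papp A-to-B ≥1.0×10−6 cm/s.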

[4] = test system: cocultures of endothelial colony forming cells (ECFCs) and adipocyte derived stem cells (ADSCs); test: Vascular tube formation assay, neoangiogenic; format: cell-based, human; conditions: 4.6 nM–10 µM, VEGF 20 ng/mL coapplied on day 0
In short: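 Cocultures of GFP-labelled endothelial colony forming cells and adipocyte-derived stem cells (StemKit). Compounds were co-applied with VEGF (20 ng/mL) on day 0 to follow cord formation. Fluorescent and phase-contrast images (10×) were taken every 6 h for up to 8 days. Cord length (mm/mm2) and branch points were analysed from 3–6 separate samples per condition.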

OvCar-4 cells = test: Time-lapse mitotic index and cell death index in OC cell lines; format: cell-based, human
[5] = Plasma levels in the maximal tolerated dose study; format: in vivo, NMRI nu/nu female mice
In short: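 In the maximal tolerated dose study, female NMRI nu/nu mice received test compound PO at 10, 20 or 40 mg/kg. Plasma concentrations were measured 1 and 4 h after dosing.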

[6] = test system: HCT116, HCT8 and MCF10A cells; format: cell-based, human
In short: as §2

OvCar-8 cells = test: Time-lapse mitotic index and cell death index in OC cell lines; format: cell-based, human; conditions: OvCar-8, 12.5 nM
In short: as §3

[7] = test system: cocultures of endothelial colony forming cells (ECFCs) and adipocyte derived stem cells (ADSCs); test: Vascular tube formation assay, disruption of established cords; format: cell-based, human
In short: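 Cocultures of GFP-labelled endothelial colony forming cells and adipocyte-derived stem cells were stimulated with VEGF (20 ng/mL) to form cords. Compounds were added to the established cords at 96 h. Images were taken every 6 h and scored for relative cord length and branch points. pIC50 came from a four-parameter logistic fit of area-under-curve data between 96 and 186 h.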

bovine tubulin protein = test: In vitro tubulin polymerization assay; format: biochemical; conditions: cell-free, 60 min
In short: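 Commercial kit using bovine tubulin, cell-free. The test compound was tested at 1.0–10 µM. Vincristine and paclitaxel at 3.0 µM served as inhibition and stabilization controls. Compounds were dissolved in DMSO and diluted in sterile water to at most 0.1% DMSO, which was the solvent control. Polymerization was followed by a fluorescent reporter incorporated into microtubules and read continuously at 360/450 nm for 60 min.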

MCF10A cells = test: Live cell microscopy; format: cell-based, human; conditions: 50 nM, 30 cells
In short: as §2

Structure (SMILES): CCC[C@H](Nc1nc(-c2ccc(NC(=O)NCC)c(OC)c2)ncc1C)c1cccnc1 [CYT997, lexibulin]
- IC50 ratio (resistant vs sensitive cells) [1]: 3.35
- IC50 ([1]; Homo sapiens, A2780 ADR): 183 nM

Structure (SMILES): COc1ccc(/C=C\c2cc(OC)c(OC)c(OC)c2)cc1O [Combretastatin A4, reference compound]
- effect on blood vessel growth and integrity [2]: ineffective
- growth of the blood vessels (change in relative surface area) [2]: significantly suppressed
- vascular integrity (discontinuity of the vessels) [2]: significantly suppressed

Structure (SMILES): COc1ccc2[nH]cc(CCNc3nccc(Nc4cccc5c4ccn5C)n3)c2c1 [NOV202]
- IC50 [3]: 2.3 to 12 nM
- effect on tumor volume (A2780 xenograft; PO 40 mg/kg, 5 days on/2 days off, comparable to paclitaxel 24 mg/kg IV): clear antitumor effect
- tolerability by body weight measurements (A2780 xenograft; PO 10, 20, 40 mg/kg during the treatment): well tolerated
- IC50 [1]: 2.3 nM
- IC50 ratio (resistant vs sensitive cells) [1]: 0.96
- average duration of mitosis (HCT116 cells): 26.2 ± 7.1 h
- average duration of mitosis (HCT8 cells): 11.8 ± 3.1 h
- mitotic index (MI) (CaOv-3 cells; 12 h): 12.7%±2.5%
- cell death index (CDI) (CaOv-3 cells; 24 h): 46.0%±1.7%
- cell death index (CDI) (CaOv-3 cells; 48 h): 68.7%±4.2%
- cell death index (CDI) (CaOv-3 cells; 72 h): 77.0%±4.6%
- Efflux ratio (Caco-2 cell monolayers; bi-directional Caco-2): 1.0
- Efflux substrate (Caco-2 cell monolayers; significant efflux: efflux ratio >3.0 and Papp B-to-A ≥1.0×10^−6 cm/s): no significant efflux
- VEGF-induced cord (tube) formation [4]: completely inhibit tube formation
- mitotic index (MI) (OvCar-4 cells; OvCar-4, 12.5 nM, 12 h): 24.0%±9.5%
- cell death index (CDI) (OvCar-4 cells; OvCar-4, 12.5 nM, 24 h): 13.7%±1.5%
- cell death index (CDI) (OvCar-4 cells; OvCar-4, 12.5 nM, 48 h): 16.3%±2.1%
- cell death index (CDI) (OvCar-4 cells; OvCar-4, 12.5 nM, 72 h): 12.0%±1.0%
- cell death index (CDI) (OvCar-4 cells; OvCar-4, 50 nM, 24 h): 28.7%±6.8%
- cell death index (CDI) (OvCar-4 cells; OvCar-4, 50 nM, 48 h): 48.3%±10.7%
- cell death index (CDI) (OvCar-4 cells; OvCar-4, 50 nM, 72 h): 59.3%±13.2%
- plasma concentration ([5]; PO 10 mg/kg, 1 h post-dosing): 21 nM
- plasma concentration ([5]; PO 10 mg/kg, 4 h post-dosing): 17 nM
- plasma concentration ([5]; PO 20 mg/kg, 1 h post-dosing): 54 nM
- plasma concentration ([5]; PO 20 mg/kg, 4 h post-dosing): 29 nM
- plasma concentration ([5]; PO 40 mg/kg, 1 h post-dosing): 309 nM
- plasma concentration ([5]; PO 40 mg/kg, 4 h post-dosing): 76 nM
- cell population growth (cell confluency) ([6]; 50 nM, filmed for 3 days): strong growth suppression
- effect on interphase and mitotic microtubule networks ([6]; 15–50 nM, data not shown): markedly disrupted or completely wiped out
- mitotic index (MI) (OvCar-8 cells; 12 h): 27.0%±4.0%
- cell death index (CDI) (OvCar-8 cells; 24 h): 29.0%±9.0%
- cell death index (CDI) (OvCar-8 cells; 48 h): 31.0%±10.5%
- cell death index (CDI) (OvCar-8 cells; 72 h): 30.0%±2.3%
- pIC50, disruption of VEGF stimulated established cords ([7]; four-parameter logistic fit of AUC between 96 and 186 h, VEGF 20 ng/mL): 8.3
- effect on blood vessel growth and integrity [2]: ineffective
- growth of the blood vessels (change in relative surface area) [2]: significantly suppressed
- vascular integrity (discontinuity of the vessels) [2]: significantly suppressed
- effect on tubulin polymerization (bovine tubulin protein; 1.0 µM): slowed down the rate of the polymerization, but could not suppress it
- effect on tubulin polymerization (bovine tubulin protein; 3.0 µM): suppress tubulin heterodimer polymerization
- effect on tubulin polymerization (bovine tubulin protein; 10 µM): block the polymerization almost completely
- average duration of mitosis (MCF10A cells): 16.4 ± 5.2 h

Structure (SMILES): CC(=O)O[C@H]1C(=O)[C@@]2(C)[C@H]([C@H](OC(=O)c3ccccc3)[C@]3(O)C[C@H](OC(=O)[C@H](O)[C@@H](NC(=O)c4ccccc4)c4ccccc4)C(C)=C1C3(C)C)[C@]1(OC(C)=O)CO[C@@H]1C[C@@H]2O [PTX, paclitaxel]
- IC50 ratio (resistant vs sensitive cells) [1]: 3,115
- IC50 ([1]; Homo sapiens, A2780 ADR): 810 nM
- effect on tubulin polymerization (bovine tubulin protein; 3.0 µM): effective stabilizer of tubulin polymerization

Structure (SMILES): CC[C@]1(O)C[C@H]2CN(CCc3c([nH]c4ccccc34)[C@@](C(=O)OC)(c3cc4c(cc3OC)N(C=O)[C@H]3[C@@](O)(C(=O)OC)[C@H](OC(C)=O)[C@]5(CC)C=CCN6CC[C@]43[C@@H]65)C2)C1 [VinC, vincristine]
- IC50 ratio (resistant vs sensitive cells) [1]: 955
- IC50 ([1]; Homo sapiens, A2780 ADR): 210 nM
- effect on tubulin polymerization (bovine tubulin protein; 3.0 µM): suppress tubulin heterodimer polymerization

Structure (SMILES): Cc1ccc(C(=O)Nc2ccc(S(=O)(=O)O)c3cc(S(=O)(=O)O)cc(S(=O)(=O)O)c23)cc1NC(=O)c1cccc(NC(=O)Nc2cccc(C(=O)Nc3cc(C(=O)Nc4ccc(S(=O)(=O)O)c5cc(S(=O)(=O)O)cc(S(=O)(=O)O)c45)ccc3C)c2)c1 [suramin, reference compound]
- effect on established cords ([7]; 100 µM, added at t=96 h): complete regression of established cords
